Results as given in ChEMBL document CHEMBL5678806, “NMS-P937, an orally available, specific small-molecule polo-like kinase 1 inhibitor with antitumor activity in solid and hematologic malignancies” (Mol Cancer Ther, 2012).
Active and inactive are the calls of the source. No cut-off for these calls is given here.

How the values were obtained:
[1] = Inhibition of AUR1 (unknown origin) in presence of [gamma-33P]ATP; parameters: species or system Homo sapiens
[2] = target: Eukaryotic elongation factor 2 kinase (Homo sapiens, UniProt O00418); assay: Inhibition of EEF2K (unknown origin) in presence of [gamma-33P]ATP
Sequence of Eukaryotic elongation factor 2 kinase (O00418 whole entry): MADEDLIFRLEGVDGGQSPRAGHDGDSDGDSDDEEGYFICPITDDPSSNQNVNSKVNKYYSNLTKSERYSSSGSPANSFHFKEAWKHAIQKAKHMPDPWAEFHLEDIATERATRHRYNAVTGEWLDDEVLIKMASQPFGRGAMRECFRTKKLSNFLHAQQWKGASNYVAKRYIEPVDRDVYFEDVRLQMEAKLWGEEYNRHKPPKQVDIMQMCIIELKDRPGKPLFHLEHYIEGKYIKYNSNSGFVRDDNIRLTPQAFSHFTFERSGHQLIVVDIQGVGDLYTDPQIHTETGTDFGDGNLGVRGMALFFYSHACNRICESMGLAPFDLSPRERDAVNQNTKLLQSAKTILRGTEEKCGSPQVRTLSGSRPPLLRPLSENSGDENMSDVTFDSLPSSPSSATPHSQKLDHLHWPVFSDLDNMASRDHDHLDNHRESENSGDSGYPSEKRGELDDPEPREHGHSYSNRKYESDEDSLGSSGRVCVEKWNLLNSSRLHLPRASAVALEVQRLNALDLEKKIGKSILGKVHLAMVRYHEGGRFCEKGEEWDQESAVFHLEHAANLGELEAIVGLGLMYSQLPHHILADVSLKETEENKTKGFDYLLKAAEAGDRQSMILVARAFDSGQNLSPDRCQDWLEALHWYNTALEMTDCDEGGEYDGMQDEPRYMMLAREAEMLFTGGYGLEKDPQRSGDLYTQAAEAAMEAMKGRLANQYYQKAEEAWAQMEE

[3] = target: Tyrosine-protein kinase JAK3 (Homo sapiens, UniProt P52333); assay: Inhibition of JAK3 (unknown origin) in presence of [gamma-33P]ATP
Sequence of Tyrosine-protein kinase JAK3 (P52333 whole entry, the tested form may be a part): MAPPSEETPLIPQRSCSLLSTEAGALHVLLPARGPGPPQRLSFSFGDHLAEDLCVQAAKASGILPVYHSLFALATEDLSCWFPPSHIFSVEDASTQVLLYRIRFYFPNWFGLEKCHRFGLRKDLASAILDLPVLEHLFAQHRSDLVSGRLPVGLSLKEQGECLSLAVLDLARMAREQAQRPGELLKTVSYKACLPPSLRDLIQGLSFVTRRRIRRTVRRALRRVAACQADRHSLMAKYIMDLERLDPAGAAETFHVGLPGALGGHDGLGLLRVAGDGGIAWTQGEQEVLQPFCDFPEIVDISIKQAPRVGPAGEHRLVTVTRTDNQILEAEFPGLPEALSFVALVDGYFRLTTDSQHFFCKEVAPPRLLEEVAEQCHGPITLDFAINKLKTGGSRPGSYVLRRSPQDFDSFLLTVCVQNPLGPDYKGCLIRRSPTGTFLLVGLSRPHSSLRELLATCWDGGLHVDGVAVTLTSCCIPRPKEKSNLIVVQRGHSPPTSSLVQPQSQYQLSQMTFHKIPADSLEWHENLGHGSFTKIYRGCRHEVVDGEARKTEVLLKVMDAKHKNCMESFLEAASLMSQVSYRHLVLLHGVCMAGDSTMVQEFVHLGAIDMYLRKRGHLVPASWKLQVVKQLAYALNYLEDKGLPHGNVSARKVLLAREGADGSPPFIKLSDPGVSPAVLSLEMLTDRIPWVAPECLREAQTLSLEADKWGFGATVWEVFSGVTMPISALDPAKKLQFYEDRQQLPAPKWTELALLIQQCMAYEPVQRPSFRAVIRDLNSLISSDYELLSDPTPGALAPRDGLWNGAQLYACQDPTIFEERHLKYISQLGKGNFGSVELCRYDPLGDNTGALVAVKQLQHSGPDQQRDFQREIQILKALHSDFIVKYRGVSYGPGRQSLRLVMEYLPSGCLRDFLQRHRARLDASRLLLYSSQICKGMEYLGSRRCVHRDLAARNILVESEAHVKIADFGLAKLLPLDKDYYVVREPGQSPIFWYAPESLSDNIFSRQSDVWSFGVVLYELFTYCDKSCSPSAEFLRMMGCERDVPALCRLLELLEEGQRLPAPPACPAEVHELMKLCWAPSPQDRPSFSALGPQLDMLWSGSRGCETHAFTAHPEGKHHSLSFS

[4] = target: RAF proto-oncogene serine/threonine-protein kinase (Homo sapiens) (UniProt P04049); assay: Inhibition of N-terminal GST-tagged recombinant human c-RAF (306 to 648 residues) expressed in Sf9 cells assessed as residual activity at 0.1 uM relative to control
Sequence of RAF proto-oncogene serine/threonine-protein kinase (Homo sapiens) (P04049 whole entry, the tested form may be a part): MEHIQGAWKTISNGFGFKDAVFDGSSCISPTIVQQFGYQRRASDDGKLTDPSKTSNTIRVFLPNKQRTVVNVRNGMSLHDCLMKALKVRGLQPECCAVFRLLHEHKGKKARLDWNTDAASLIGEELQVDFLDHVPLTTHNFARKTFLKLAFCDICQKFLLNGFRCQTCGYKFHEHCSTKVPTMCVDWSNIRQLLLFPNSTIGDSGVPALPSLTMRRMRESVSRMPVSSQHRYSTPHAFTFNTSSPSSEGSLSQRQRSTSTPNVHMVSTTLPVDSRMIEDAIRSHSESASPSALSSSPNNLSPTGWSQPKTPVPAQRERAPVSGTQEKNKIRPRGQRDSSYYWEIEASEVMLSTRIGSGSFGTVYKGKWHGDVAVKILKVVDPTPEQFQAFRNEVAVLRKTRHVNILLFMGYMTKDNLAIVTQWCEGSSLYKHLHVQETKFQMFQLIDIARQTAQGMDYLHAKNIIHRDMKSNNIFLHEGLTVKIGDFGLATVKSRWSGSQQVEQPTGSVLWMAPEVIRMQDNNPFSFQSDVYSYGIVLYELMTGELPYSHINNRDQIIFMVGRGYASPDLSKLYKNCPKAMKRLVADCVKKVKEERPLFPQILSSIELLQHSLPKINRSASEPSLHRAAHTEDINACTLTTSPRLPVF

[5] = target: Tyrosine-protein kinase Fes/Fps (Homo sapiens) (UniProt P07332); assay: Inhibition of N-terminal His6-tagged recombinant full length human Fes expressed in baculovirus infected Sf21 cells assessed as residual activity at 0.1 uM relative to control
Sequence of Tyrosine-protein kinase Fes/Fps (Homo sapiens) (P07332 whole entry): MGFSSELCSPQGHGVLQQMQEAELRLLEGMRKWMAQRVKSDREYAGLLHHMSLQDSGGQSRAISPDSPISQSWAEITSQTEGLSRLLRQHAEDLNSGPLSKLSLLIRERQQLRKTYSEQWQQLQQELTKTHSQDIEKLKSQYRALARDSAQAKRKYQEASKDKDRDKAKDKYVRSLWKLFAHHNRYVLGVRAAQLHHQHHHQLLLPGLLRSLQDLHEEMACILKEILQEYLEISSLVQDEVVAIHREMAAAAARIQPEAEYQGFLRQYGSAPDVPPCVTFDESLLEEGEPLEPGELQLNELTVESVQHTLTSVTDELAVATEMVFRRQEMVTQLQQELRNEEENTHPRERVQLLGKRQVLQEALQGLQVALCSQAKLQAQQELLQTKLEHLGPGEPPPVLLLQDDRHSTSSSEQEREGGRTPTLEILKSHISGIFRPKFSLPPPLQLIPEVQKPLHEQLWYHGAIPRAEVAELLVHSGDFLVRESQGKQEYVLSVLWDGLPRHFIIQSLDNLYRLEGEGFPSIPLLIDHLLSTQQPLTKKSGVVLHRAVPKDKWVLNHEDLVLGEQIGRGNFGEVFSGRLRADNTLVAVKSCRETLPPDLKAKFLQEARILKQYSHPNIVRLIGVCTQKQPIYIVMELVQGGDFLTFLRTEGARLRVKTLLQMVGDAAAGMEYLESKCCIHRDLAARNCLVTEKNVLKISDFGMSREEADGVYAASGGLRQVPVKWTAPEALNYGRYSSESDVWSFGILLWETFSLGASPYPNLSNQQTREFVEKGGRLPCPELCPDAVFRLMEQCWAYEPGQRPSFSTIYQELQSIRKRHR

Casein kinase 2 = Casein kinase 2 (Homo sapiens, UniProt P67870+P68400+P19784+Q8NEV1); assay: Inhibition of alpha-subunit N-terminal 6His- and beta-subunit N-terminal GST-tagged recombinant human CK2 expressed in baculovirus infected Sf21 cells assessed as residual activity at 1 uM relative to control
[6] = target: Tyrosine-protein kinase HCK (Homo sapiens) (UniProt P08631); assay: Inhibition of N-terminal 6His-tagged recombinant human Hck (230 to 497 residues) expressed in baculovirus infected Sf21 cells assessed as residual activity at 1 uM relative to control
Sequence of Tyrosine-protein kinase HCK (Homo sapiens) (P08631 2-526 limits assumed): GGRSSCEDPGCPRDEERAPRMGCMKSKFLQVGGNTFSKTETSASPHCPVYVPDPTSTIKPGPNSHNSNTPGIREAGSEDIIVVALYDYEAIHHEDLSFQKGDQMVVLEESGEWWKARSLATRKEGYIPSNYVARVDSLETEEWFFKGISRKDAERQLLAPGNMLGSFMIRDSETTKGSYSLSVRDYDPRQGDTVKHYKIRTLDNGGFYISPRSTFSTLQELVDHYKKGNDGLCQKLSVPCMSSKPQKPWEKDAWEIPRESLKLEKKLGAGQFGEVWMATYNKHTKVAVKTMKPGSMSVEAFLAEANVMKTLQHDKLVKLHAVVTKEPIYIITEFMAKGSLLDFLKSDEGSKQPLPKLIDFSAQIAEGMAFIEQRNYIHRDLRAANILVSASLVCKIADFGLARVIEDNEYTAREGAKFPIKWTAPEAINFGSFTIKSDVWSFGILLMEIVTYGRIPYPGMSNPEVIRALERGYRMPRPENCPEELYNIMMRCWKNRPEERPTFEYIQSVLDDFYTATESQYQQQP

SF-268 = assay: Antiproliferative activity against human SF-268 cells assessed as inhibition of cell growth incubated for 72 hrs by cell-titer glo assay; type: functional, cell-based; details: SF-268, 72 h
Summary of the method: (§1)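 Cells from ATCC or ECACC, kept in supplier-recommended medium with 1% penicillin-streptomycin at 37°C, 5% CO₂. Seeded at 10,000–30,000/cm² (adherent) or 100,000/mL (nonadherent) in medium with 10% fetal calf serum. Dosed after 24 h in duplicate with serial dilutions. Viable cells read by CellTiter-Glo 72 h later. IC50 from sigmoidal fit. At least two independent experiments.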

U-251 = assay: Antiproliferative activity against human U-251 cells assessed as inhibition of cell growth incubated for 72 hrs by cell-titer glo assay; type: functional, cell-based; details: U-251, 72 h
SH-SY5Y = assay: Antiproliferative activity against human SH-SY5Y cells assessed as inhibition of cell growth incubated for 72 hrs by cell-titer glo assay; type: functional, cell-based
MDA-MB-453 = assay: Antiproliferative activity against human MDA-MB-453 cells assessed as inhibition of cell growth incubated for 72 hrs by cell-titer glo assay; type: functional, cell-based; details: MDA-MB-453, 72 h
Summary of the method: (§2)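 Cells seeded at 10,000–30,000/cm² (adherent) or 100,000/mL (nonadherent) in medium with 10% fetal calf serum; after 24 h, treated in duplicate with serial dilutions for 72 h. Viable cell number read by CellTiter-Glo luminescence; IC50 from sigmoidal fit; at least two independent experiments.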

JIMT-1 = assay: Antiproliferative activity against human JIMT-1 cells assessed as inhibition of cell growth incubated for 72 hrs by cell-titer glo assay; type: functional, cell-based; details: JIMT-1, 72 h; summary of the method: as §2
LS180 = assay: Antiproliferative activity against human LS180 cells assessed as inhibition of cell growth incubated for 72 hrs by cell-titer glo assay; type: functional, cell-based; details: LS180, 72 h; summary of the method: as §2
[7] = Antiproliferative activity against human Lovo/DX cells assessed as inhibition of cell growth incubated for 72 hrs by cell-titer glo assay; type: functional, cell-based; summary of the method: as §2
SN12C = assay: Antiproliferative activity against human SN12C cells assessed as inhibition of cell growth incubated for 72 hrs by cell-titer glo assay; type: functional, cell-based
NCI-H1993 = assay: Antiproliferative activity against human NCI-H1993 cells assessed as inhibition of cell growth incubated for 72 hrs by cell-titer glo assay; type: functional, cell-based; details: NCI-H1993, 72 h; summary of the method: as §1
[8] = Antiproliferative activity against human NCI-H2110 cells assessed as inhibition of cell growth incubated for 72 hrs by cell-titer glo assay; type: functional, cell-based; details: NCI-H2110, 72 h; summary of the method: as §1
NCI-H2228 = assay: Antiproliferative activity against human NCI-H2228 cells assessed as inhibition of cell growth incubated for 72 hrs by cell-titer glo assay; type: functional, cell-based; details: NCI-H2228, 72 h; summary of the method: as §1
NCI/ADR-RES = assay: Antiproliferative activity against human NCI/ADR-RES cells assessed as inhibition of cell growth incubated for 72 hrs by cell-titer glo assay; type: functional, cell-based; summary of the method: as §1
[9] = Antiproliferative activity against human MEC-1 cells assessed as inhibition of cell growth incubated for 72 hrs by cell-titer glo assay; type: functional, cell-based; details: MEC1, 72 h; summary of the method: as §2
SU-DHL10 = assay: Antiproliferative activity against human SU-DHL-10 cells assessed as inhibition of cell growth incubated for 72 hrs by cell-titer glo assay; type: functional, cell-based; details: SU-DHL10, 72 h
SUD4 = assay: Antiproliferative activity against human SU-DHL-4 cells assessed as inhibition of cell growth incubated for 72 hrs by cell-titer glo assay; type: functional, cell-based; details: SU-DHL-4, 72 h
HT-29 = assay: Antiproliferative activity against human HT-29 cells assessed as inhibition of colony formation at <= 8 nmol/L incubated for 72 hrs and measured after 18 days by crystal violet staining based analysis; type: functional, cell-based
Summary of the method: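 HT29 colon adenocarcinoma cells exposed to a range of concentrations for 72 h, then compound removed and cells replated and grown 18 days in compound-free medium; colony formation scored.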

[10] = Volume of distribution at steady state in nu/nu mouse at 10 mg/kg, iv by LC-MS analysis; type: ADME, organism-based; details: in vivo, read-out: Vdss
[11] = Volume of distribution at steady state in Beagle dog at 5 mg/kg, iv by LC-MS analysis; type: ADME, organism-based, Canis lupus familiaris; details: in vivo, read-out: Vdss
[12] = AUC in nu/nu mouse at 10 mg/kg, iv by LC-MS analysis; type: ADME, organism-based; details: in vivo
[13] = AUC in Beagle dog at 5 mg/kg, iv by LC-MS analysis; type: ADME, organism-based, Canis lupus familiaris; details: in vivo
U2OS = assay: Induction of cell death in human U2OS cells assessed as reduced cell number at 1 uM by time lapse microscopy analysis; type: functional, cell-based; details: time lower […], time upper 48.0 hrs, TDE = time-dependent effect
A2780 [14] = assay: In vivo inhibition of PLK1 in human A2780 cells xenografted in nu/nu mouse assessed as decreased TCTP phosphorylation on Ser46 at 60 mg/kg, po administered for 2 hrs by immunohistochemistry analysis; type: functional, organism-based
A2780 [15] = assay: Induction of cell cycle arrest in human A2780 cells assessed as accumulation of cells at G2/M phase by measuring 4N DNA content incubated for 24 hrs by flow cytometry analysis; details: dose 20-200 nmol/L
[16] = target: PDPK1, 3-phosphoinositide-dependent protein kinase 1 (Homo sapiens) (UniProt O15530); assay: Inhibition of N-terminal His6-tagged recombinant human PDK1 (52 to end residues) expressed in baculovirus infected Sf21 cells assessed as residual activity at 1 uM relative to control
Sequence of PDPK1, 3-phosphoinositide-dependent protein kinase 1 (Homo sapiens) (O15530 whole entry, looked up): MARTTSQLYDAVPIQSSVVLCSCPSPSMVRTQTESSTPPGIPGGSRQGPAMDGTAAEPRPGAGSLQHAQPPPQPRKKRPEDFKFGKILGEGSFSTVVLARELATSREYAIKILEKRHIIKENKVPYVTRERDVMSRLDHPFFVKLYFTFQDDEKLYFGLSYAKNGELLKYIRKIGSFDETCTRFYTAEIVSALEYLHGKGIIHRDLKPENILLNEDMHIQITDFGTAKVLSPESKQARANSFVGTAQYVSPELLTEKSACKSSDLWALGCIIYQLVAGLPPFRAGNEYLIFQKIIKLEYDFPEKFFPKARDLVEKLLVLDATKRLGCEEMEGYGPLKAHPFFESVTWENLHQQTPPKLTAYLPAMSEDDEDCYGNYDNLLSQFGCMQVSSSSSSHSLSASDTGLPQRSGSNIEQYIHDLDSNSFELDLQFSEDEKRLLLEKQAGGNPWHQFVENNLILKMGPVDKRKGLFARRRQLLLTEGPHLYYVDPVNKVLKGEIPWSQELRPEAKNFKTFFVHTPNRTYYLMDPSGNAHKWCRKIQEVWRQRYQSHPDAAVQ

## CN1CCN(c2ccc(OC(F)(F)F)c(Nc3ncc4c(n3)-c3c(c(C(N)=O)nn3CCO)CC4)c2)CC1 [ONVANSERTIB]
[1]
  IC50: > 10000 nM
[2]
  IC50: > 10000 nM
[3]
  IC50: > 10000 nM
[4]
  Activity: 93%
[5]
  Activity: 73%
Casein kinase 2
  Activity: 42%
[6]
  Activity: 118%
SF-268
  IC50: 90 nM
U-251
  IC50: 190 nM
SH-SY5Y
  IC50: 30 nM
MDA-MB-453
  IC50: 90 nM
JIMT-1
  IC50: 105 nM
LS180
  IC50: 192 nM
[7]
  IC50: 1720 nM
SN12C
  IC50: 62 nM
NCI-H1993
  IC50: 287 nM
[8]
  IC50: 68 nM
NCI-H2228
  IC50: 335 nM
NCI/ADR-RES
  IC50: 1210 nM
[9]
  IC50: 112 nM
SU-DHL10
  IC50: 43 nM
SUD4
  IC50: 56 nM
HT-29
  Activity: Active
[10]
  Vd: 1.7 L/kg
[11]
  Vd: 9.5 L/kg
[12]
  AUC: 8.6 µM·h
[13]
  AUC: 4.2 µM·h
U2OS
  Activity: Tde
A2780 [14]
  inhibition: Active
A2780 [15]
  Activity: Dose-Dependent Effect
[16]
  Activity: 144%
